Results published in paper PMC3107912 (Bioorganic & medicinal chemistry letters, 2011).
Values belong to the molecule of their own block, whether it stands above or below them.

How the values were obtained:
Format in all cases: cell-based
[1] = target: T1, S1P4 receptor (Homo sapiens, UniProt O95977); test: S1P4 functional antagonist assay; conditions: for fold less potent than the hit (1) at S1P4: versus hit compound 1
T1 sequence (O95977 1-384): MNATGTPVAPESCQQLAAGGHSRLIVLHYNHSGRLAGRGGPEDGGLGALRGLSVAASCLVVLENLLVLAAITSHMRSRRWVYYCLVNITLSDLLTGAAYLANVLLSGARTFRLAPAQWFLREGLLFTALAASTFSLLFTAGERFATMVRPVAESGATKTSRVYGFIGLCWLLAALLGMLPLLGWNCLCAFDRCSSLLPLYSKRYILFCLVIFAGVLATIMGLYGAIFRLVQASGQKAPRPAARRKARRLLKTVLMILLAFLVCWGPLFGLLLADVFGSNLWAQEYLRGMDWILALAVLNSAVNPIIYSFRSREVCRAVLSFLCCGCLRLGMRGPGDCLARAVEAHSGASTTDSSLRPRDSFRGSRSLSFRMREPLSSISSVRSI
How it was run: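 U2OS cells co-express a beta-arrestin/TEV protease fusion protein and a beta-lactamase reporter gene under the control of a UAS response element. Beta-lactamase expression is read as FRET from a cleavable, fluorogenic, cell-permeable beta-lactamase substrate. The test compound's antagonism of the S1P4 receptor is reported as an IC50.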

[2] = target: S1P1 (Homo sapiens, UniProt P21453); test: S1P selectivity counter screen, functional assay at S1P1
S1P1, sequence (P21453 whole entry, species assumed): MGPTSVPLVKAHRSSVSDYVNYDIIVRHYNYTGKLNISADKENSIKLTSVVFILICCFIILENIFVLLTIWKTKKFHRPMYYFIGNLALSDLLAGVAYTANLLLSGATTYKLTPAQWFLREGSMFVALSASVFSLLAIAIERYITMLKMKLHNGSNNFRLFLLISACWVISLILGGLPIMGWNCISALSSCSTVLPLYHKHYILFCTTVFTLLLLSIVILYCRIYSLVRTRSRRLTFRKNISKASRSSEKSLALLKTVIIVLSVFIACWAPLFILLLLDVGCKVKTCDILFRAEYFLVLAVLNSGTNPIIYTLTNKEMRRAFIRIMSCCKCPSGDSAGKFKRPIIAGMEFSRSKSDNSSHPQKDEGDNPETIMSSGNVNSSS

[3] = target: S1P2 (Homo sapiens, UniProt O95136); test: S1P selectivity counter screen, functional assay at S1P2
S1P2, sequence (O95136 whole entry, species assumed): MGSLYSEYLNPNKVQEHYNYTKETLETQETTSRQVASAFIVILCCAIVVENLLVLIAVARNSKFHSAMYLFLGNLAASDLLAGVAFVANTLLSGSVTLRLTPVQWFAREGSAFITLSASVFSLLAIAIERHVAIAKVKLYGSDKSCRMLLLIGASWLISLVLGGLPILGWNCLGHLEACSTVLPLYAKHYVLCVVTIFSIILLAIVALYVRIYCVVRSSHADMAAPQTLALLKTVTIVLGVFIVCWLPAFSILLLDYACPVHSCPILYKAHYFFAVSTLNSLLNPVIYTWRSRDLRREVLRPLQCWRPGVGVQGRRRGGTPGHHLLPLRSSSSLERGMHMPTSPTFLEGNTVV

[4] = target: S1P3 (Homo sapiens, UniProt Q99500); test: S1P selectivity counter screen, functional assay at S1P3
S1P3, sequence (Q99500 whole entry, species assumed): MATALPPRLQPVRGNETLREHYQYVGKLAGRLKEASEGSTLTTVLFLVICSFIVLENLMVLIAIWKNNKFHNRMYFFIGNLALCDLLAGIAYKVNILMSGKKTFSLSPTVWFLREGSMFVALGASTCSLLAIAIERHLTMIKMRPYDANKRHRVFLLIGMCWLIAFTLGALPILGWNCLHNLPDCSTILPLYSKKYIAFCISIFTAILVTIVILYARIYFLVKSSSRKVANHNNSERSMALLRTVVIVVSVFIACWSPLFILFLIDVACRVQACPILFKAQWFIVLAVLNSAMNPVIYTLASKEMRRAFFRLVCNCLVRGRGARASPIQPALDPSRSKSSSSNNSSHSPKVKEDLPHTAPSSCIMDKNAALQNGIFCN

Compound: Cc1cc(C)c(N(C)C(=O)c2ccc(-c3cc(Cl)ccc3Cl)o2)c(C)c1 [4r]
- fold less potent than the homolog 4q at S1P4 ([1]; versus 4q): approximately 128 fold

Compound: Cc1cc(CO)cc(C)c1NC(=O)c1ccc(-c2cc(Cl)ccc2Cl)o1 [4t]
- IC50 [1]: 0.036 µM

Compound: O=C(c1ccc(-c2cc(Cl)ccc2Cl)o1)N1CCc2ccccc21 [4j]
- S1P4 activity in words [1]: suppressed completely the activity

Compound: Cc1cccc(C)c1NC(=O)c1ccc(-c2cc(Cl)ccc2Cl)o1 [compound 1, 5-(2,5-dichlorophenyl)-N-(2,6-dimethylphenyl)furan-2-carboxamide]
- IC50 [2]: > 25 µM
- IC50 [3]: > 25 µM
- IC50 [4]: > 25 µM

Second part, the molecule after the results:

- fold less potent than the hit (1) at S1P4 [1]: 6 fold
Compound: Cc1cccc(C)c1NC(=O)c1ccc(-c2cccc(Cl)c2)o1 [9b]

- S1P4 activity in words [1]: inactive
Compound: Cc1cccc(C)c1NC(=O)c1ccc(-c2c(C)cccc2C)o1 [9j]

- fold less potent than the hit (1) at S1P4 [1]: 3 fold
Compound: Cc1cccc(C)c1N(C)C(=O)c1ccc(-c2ccccc2Cl)o1 [9c]

- fold more potent than 9k at S1P4 ([1]; versus 9k): 1.5 fold
Compound: Cc1cscc1-c1ccc(C(=O)Nc2c(C)cccc2C)o1 [9l]

- fold less potent than mono-chlorinated 9c at S1P4 ([1]; versus 9c): 7 fold
- fold less potent than the hit (1) at S1P4 [1]: 25 fold
Compound: Cc1cccc(C)c1NC(=O)c1ccc(-c2ccc(Cl)cc2Cl)o1 [9a]
